# In ChEMBL document CHEMBL1166006, “Bacterial transferase MraY inhibitors: synthesis and biological evaluation” (Bioorg Med Chem, 2010):
# pIC50: −log10 of the molar value. Calls of active or inactive are those of the source. The calls are words filed in the database; no cut-off is given here.
# Legend:
# [1] = system: Escherichia coli; test: Inhibition of Escherichia coli MurG at 1 mM after 30 mins
# How it was run: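 MurG from E. coli was assayed in final 200 mM Tris–HCl pH 7.5, 10 mM MgCl₂, UDP-[¹⁴C]GlcNAc, lipid I analogue and 35% (v/v) DMSO. The reaction ran 30 min at 37 °C and was stopped by boiling 3 min, then lyophilised. The residue was taken up in 2-propanol/ammonium hydroxide/water (6:3:1), which was also the chromatography mobile phase. Radioactive spots were quantified by scanner.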
# [2] = biological target: T1, Phospho-N-acetylmuramoyl-pentapeptide-transferase (Bacillus subtilis (strain 168)) (UniProt Q03521); test: Inhibition of Bacillus subtilis transferase MraY assessed as residual activity at 2 mM after 30 mins
# T1 sequence (whole entry): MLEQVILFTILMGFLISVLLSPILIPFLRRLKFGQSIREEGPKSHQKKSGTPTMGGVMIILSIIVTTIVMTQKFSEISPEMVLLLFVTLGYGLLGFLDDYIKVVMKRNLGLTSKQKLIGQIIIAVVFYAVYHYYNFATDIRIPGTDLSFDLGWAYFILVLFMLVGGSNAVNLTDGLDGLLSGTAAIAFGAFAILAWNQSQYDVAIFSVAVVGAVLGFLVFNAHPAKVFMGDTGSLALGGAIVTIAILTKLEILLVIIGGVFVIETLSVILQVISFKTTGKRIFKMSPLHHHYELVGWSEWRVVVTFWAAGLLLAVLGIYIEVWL
# How it was run: (§1)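 Enzyme addition started the reaction, which ran 30 min at 37 °C and was stopped by 1 min at 100 °C. Radioactive spots were quantified by scanner. Residual activity (screen at 2 mM) and IC₅₀ were calculated against an inhibitor-free control; mean of triplicates.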
# [3] = biological target: T2, Phospho-N-acetylmuramoyl-pentapeptide-transferase (Bacillus subtilis (strain 168), UniProt Q03521); test: Inhibition of Bacillus subtilis transferase MraY after 30 mins; how it was run: as §1
# T2 sequence (Q03521 whole entry): T1 sequence (whole entry)
SMILES,inhibition [1],Activity [2],pIC50 [3]
O=C(NC[C@H]1O[C@@H](OC[C@H]2O[C@@H](Cn3ccc(=O)[nH]c3=O)[C@@H](O)[C@@H]2O)[C@H](O)[C@@H]1O)[C@@H]1CCCN1,inactive,61%,–
N=C(N)NC[C@H]1O[C@@H](OC[C@H]2O[C@@H](Cn3ccc(=O)[nH]c3=O)[C@@H](O)[C@@H]2O)[C@H](O)[C@@H]1O,inactive,–,2.75
N=C(N)NCc1cn(C[C@H]2O[C@@H](OC[C@H]3O[C@@H](Cn4ccc(=O)[nH]c4=O)[C@@H](O)[C@@H]3O)[C@H](O)[C@@H]2O)nn1,inactive,–,3.22
O=C(NCc1cn(C[C@H]2O[C@@H](OC[C@H]3O[C@@H](Cn4ccc(=O)[nH]c4=O)[C@@H](O)[C@@H]3O)[C@H](O)[C@@H]2O)nn1)[C@@H]1CCCN1,inactive,–,3.09

# More lines, in order of rising pIC50 [3], values ahead:
inhibition [1],Activity [2],pIC50 [3],SMILES
inactive,–,3.23,NCc1cn(C[C@H]2O[C@@H](OC[C@H]3O[C@@H](Cn4ccc(=O)[nH]c4=O)[C@@H](O)[C@@H]3O)[C@H](O)[C@@H]2O)nn1
inactive,–,3.24,NC[C@H]1O[C@@H](OC[C@H]2O[C@@H](Cn3ccc(=O)[nH]c3=O)[C@@H](O)[C@@H]2O)[C@H](O)[C@@H]1O
